Tested on: U2OS
Experiment: Multiplex assay against U2OS
Format: toxicity, cell-based
Conditions: human
Summary of the method: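 Four dyes were applied at seeding to live cells: Hoechst33342, BioTracker Green Microtubule Cytoskeleton Dye, MitoTracker Red and Annexin V Alexa Fluor 680. Imaging after compound addition used a CQ1 microscope at 37°C and 5% CO2. CellPathfinder machine-learning gating then sorted cells into Hoechst high-intensity objects or normal cells, normal cells into healthy, pyknosed or fragmented nuclei, and pyknosed cells into mitotic or apoptotic, with tubulin, mitochondrial-mass and membrane-permeability phenotypes given as per cents of healthy-nucleus cells.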

[1] = 12 h, 1 µM, compound concentration 1 uM, replicate 1
[2] = 12 h, 1 µM, compound concentration 1 uM, replicate 2
[3] = 12 h, 10 µM, compound concentration 10 uM, replicate 1
[4] = 12 h, 10 µM, compound concentration 10 uM, replicate 2
[5] = 24 h, 1 µM, compound concentration 1 uM, replicate 1
[6] = 24 h, 1 µM, compound concentration 1 uM, replicate 2
[7] = 24 h, 10 µM, compound concentration 10 uM, replicate 1
[8] = 24 h, 10 µM, compound concentration 10 uM, replicate 2
[9] = 48 h, 1 µM, compound concentration 1 uM, replicate 1
[10] = 48 h, 1 µM, compound concentration 1 uM, replicate 2
[11] = 48 h, 10 µM, compound concentration 10 uM, replicate 1
[12] = 48 h, 10 µM, compound concentration 10 uM, replicate 2

COC(c1ccccc1)(c1ccccc1)[C@H](Oc1nc(C)cc(C)n1)C(=O)O [AMBRISENTAN]
Population Apoptotic (%) [1]: 95% | Population Fragmented Nuclei (%) [1]: 26% | Population Healthy Nuclei (%) [1]: 62% | Population Hoechst High Intensity Objects (%) [1]: 2% | Population Membrane Permeable-Phenotype (%) [1]: 3% | Population Mitochondria Different-Phenotype (%) [1]: 0% | Population Mitotic Cells (%) [1]: 4% | Population Normal (%) [1]: 97% | Population Pyknosed Nuclei (%) [1]: 10% | Population Tubulin-Different-Phenotype (%) [1]: 1% | Total Cell Count [1]: 209 | Population Apoptotic (%) [2]: 100% | Population Fragmented Nuclei (%) [2]: 21% | Population Healthy Nuclei (%) [2]: 72% | Population Membrane Permeable-Phenotype (%) [2]: 8% | Population Mitochondria Different-Phenotype (%) [2]: 3% | Population Mitotic Cells (%) [2]: 0% | Population Pyknosed Nuclei (%) [2]: 5% | Total Cell Count [2]: 87 | Population Apoptotic (%) [3]: 61% | Population Fragmented Nuclei (%) [3]: 28% | Population Healthy Nuclei (%) [3]: 63% | Population Hoechst High Intensity Objects (%) [3]: 2% | Population Membrane Permeable-Phenotype (%) [3]: 4% | Population Mitochondria Different-Phenotype (%) [3]: 2% | Population Mitotic Cells (%) [3]: 38% | Population Normal (%) [3]: 97% | Population Pyknosed Nuclei (%) [3]: 7% | Population Tubulin-Different-Phenotype (%) [3]: 1% | Total Cell Count [3]: 232 | Population Apoptotic (%) [4]: 100% | Population Fragmented Nuclei (%) [4]: 19% | Population Healthy Nuclei (%) [4]: 72% | Population Hoechst High Intensity Objects (%) [4]: 0% | Population Mitochondria Different-Phenotype (%) [4]: 0% | Population Mitotic Cells (%) [4]: 0% | Population Normal (%) [4]: 99% | Population Tubulin-Different-Phenotype (%) [4]: 0% | Total Cell Count [4]: 104 | Population Apoptotic (%) [5]: 95% | Population Fragmented Nuclei (%) [5]: 27% | Population Healthy Nuclei (%) [5]: 63% | Population Hoechst High Intensity Objects (%) [5]: 0% | Population Membrane Permeable-Phenotype (%) [5]: 4% | Population Mitochondria Different-Phenotype (%) [5]: 1% | Population Mitotic Cells (%) [5]: 4% | Population Normal (%) [5]: 99% | Population Pyknosed Nuclei (%) [5]: 8% | Population Tubulin-Different-Phenotype (%) [5]: 1% | Total Cell Count [5]: 248 | Population Apoptotic (%) [6]: 100% | Population Fragmented Nuclei (%) [6]: 23% | Population Healthy Nuclei (%) [6]: 66% | Population Membrane Permeable-Phenotype (%) [6]: 1% | Population Mitochondria Different-Phenotype (%) [6]: 2% | Population Mitotic Cells (%) [6]: 0% | Population Pyknosed Nuclei (%) [6]: 10% | Total Cell Count [6]: 111 | Population Apoptotic (%) [7]: 84% | Population Fragmented Nuclei (%) [7]: 25% | Population Healthy Nuclei (%) [7]: 65% | Population Hoechst High Intensity Objects (%) [7]: 1% | Population Membrane Permeable-Phenotype (%) [7]: 7% | Population Mitochondria Different-Phenotype (%) [7]: 2% | Population Mitotic Cells (%) [7]: 16% | Population Normal (%) [7]: 98% | Population Pyknosed Nuclei (%) [7]: 9% | Population Tubulin-Different-Phenotype (%) [7]: 3% | Total Cell Count [7]: 273 | Population Apoptotic (%) [8]: 80% | Population Fragmented Nuclei (%) [8]: 13% | Population Healthy Nuclei (%) [8]: 77% | Population Hoechst High Intensity Objects (%) [8]: 0% | Population Mitotic Cells (%) [8]: 20% | Population Normal (%) [8]: 100% | Population Pyknosed Nuclei (%) [8]: 8% | Population Tubulin-Different-Phenotype (%) [8]: 5% | Total Cell Count [8]: 115 | Population Apoptotic (%) [9]: 89% | Population Fragmented Nuclei (%) [9]: 17% | Population Healthy Nuclei (%) [9]: 70% | Population Hoechst High Intensity Objects (%) [9]: 2% | Population Membrane Permeable-Phenotype (%) [9]: 2% | Population Mitochondria Different-Phenotype (%) [9]: 1% | Population Mitotic Cells (%) [9]: 10% | Population Normal (%) [9]: 97% | Population Pyknosed Nuclei (%) [9]: 11% | Population Tubulin-Different-Phenotype (%) [9]: 0% | Total Cell Count [9]: 333 | Population Apoptotic (%) [10]: 93% | Population Healthy Nuclei (%) [10]: 72% | Population Membrane Permeable-Phenotype (%) [10]: 0% | Population Mitotic Cells (%) [10]: 6% | Population Pyknosed Nuclei (%) [10]: 10% | Total Cell Count [10]: 151 | Population Apoptotic (%) [11]: 87% | Population Fragmented Nuclei (%) [11]: 21% | Population Healthy Nuclei (%) [11]: 68% | Population Hoechst High Intensity Objects (%) [11]: 3% | Population Membrane Permeable-Phenotype (%) [11]: 4% | Population Mitochondria Different-Phenotype (%) [11]: 2% | Population Mitotic Cells (%) [11]: 12% | Population Normal (%) [11]: 96% | Population Pyknosed Nuclei (%) [11]: 10% | Population Tubulin-Different-Phenotype (%) [11]: 3% | Total Cell Count [11]: 388 | Population Apoptotic (%) [12]: 81% | Population Fragmented Nuclei (%) [12]: 13% | Population Healthy Nuclei (%) [12]: 79% | Population Hoechst High Intensity Objects (%) [12]: 0% | Population Membrane Permeable-Phenotype (%) [12]: 2% | Population Mitochondria Different-Phenotype (%) [12]: 0% | Population Mitotic Cells (%) [12]: 18% | Population Normal (%) [12]: 100% | Population Pyknosed Nuclei (%) [12]: 6% | Population Tubulin-Different-Phenotype (%) [12]: 2% | Total Cell Count [12]: 174

Reference: ChEMBL document CHEMBL5058577, “EUbOPEN Chemogenomics Library 2 (Multiplex)” (2022)
